From ChEMBL document CHEMBL1156914, “Novel inhibitors of dengue virus methyltransferase: discovery by in vitro-driven virtual screening on a desktop computer grid” (J Med Chem, 2010)

Assays:
[1] = Cytotoxicity against human A549 cells after 48 hrs; format: cell-based
dengue virus type 2 = assay: Antiviral activity against Dengue virus type 2 infected in human A549 cells assessed as decrease in viral E protein production by cell-based flavivirus immunodetection assay; format: functional, organism-based
Genome polyprotein [2] = molecular target: T1, Genome polyprotein (dengue virus type 2, UniProt P12823); assay: Inhibition of Dengue virus type 2 NS5 RNA methyltransferase SAM site with 0.1 % TX100
T1 sequence (P12823 2489-3388 limits assumed): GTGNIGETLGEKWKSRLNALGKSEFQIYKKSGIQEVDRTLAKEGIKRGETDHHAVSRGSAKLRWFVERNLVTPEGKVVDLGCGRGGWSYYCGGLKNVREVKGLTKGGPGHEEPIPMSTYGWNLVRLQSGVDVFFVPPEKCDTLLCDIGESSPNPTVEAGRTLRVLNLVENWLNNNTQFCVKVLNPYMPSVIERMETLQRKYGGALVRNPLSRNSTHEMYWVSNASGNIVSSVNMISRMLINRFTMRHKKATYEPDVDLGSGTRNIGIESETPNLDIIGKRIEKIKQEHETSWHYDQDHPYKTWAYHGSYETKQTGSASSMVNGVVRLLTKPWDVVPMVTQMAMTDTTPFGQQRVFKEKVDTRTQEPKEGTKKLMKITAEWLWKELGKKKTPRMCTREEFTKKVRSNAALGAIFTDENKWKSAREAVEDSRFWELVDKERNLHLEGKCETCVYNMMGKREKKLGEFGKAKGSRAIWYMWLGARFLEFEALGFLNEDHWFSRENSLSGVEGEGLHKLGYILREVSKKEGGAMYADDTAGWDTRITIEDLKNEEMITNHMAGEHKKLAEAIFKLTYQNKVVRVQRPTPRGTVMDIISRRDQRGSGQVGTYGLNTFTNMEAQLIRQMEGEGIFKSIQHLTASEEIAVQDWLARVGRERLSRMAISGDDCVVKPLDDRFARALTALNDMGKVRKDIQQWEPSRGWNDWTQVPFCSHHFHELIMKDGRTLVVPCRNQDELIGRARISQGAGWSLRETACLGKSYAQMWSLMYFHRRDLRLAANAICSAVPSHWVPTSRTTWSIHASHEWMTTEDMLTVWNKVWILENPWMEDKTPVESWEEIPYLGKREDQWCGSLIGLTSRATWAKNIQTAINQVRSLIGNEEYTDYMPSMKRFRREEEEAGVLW

Genome polyprotein [3] = molecular target: T1, Genome polyprotein; assay: Inhibition of Dengue virus type 2 NS5 RNA methyltransferase SAM site
Genome polyprotein [4] = molecular target: T1, Genome polyprotein; assay: Inhibition of Dengue virus type 2 NS5 RNA methyltransferase RNA site
Genome polyprotein [5] = molecular target: T1, Genome polyprotein; assay: Inhibition of Dengue virus type 2 NS5 RNA methyltransferase RNA site with 0.1 % TX100
Summary of the method: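 Detergent-sensitivity variant of the SPA methyl-transfer assay: 0.1% Triton X-100 added to the reaction mix. Otherwise 25 nM DENV2 MTase, 40 nM biotinylated RNA, 20 min room-temperature preincubation, 0.56 μM [3H]AdoMet. Counts read after bead stop. Duplicate wells.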

Genome polyprotein [6] = molecular target: T1, Genome polyprotein; assay: Inhibition of Dengue virus type 2 NS5 RNA methyltransferase by spin-down assay
Genome polyprotein [7] = molecular target: T1, Genome polyprotein; assay: Inhibition of Dengue virus type 2 NS5 RNA methyltransferase at 80 nM enzyme concentration
Genome polyprotein [8] = molecular target: T1, Genome polyprotein; assay: Inhibition of Dengue virus type 2 NS5 RNA methyltransferase at 8 nM enzyme concentration

Row | Compound | IC50 (Genome polyprotein [2]) | IC50 (Genome polyprotein [3]) | IC50 (Genome polyprotein [4]) | IC50 (Genome polyprotein [5]) | also measured
1 | O=C(O)c1cnc2c([N+](=O)[O-])cccc2c1O | 14.3 µM | 14.3 µM |  |  | CC50 at 48 h [1]: > 100 µM; EC50 (dengue virus type 2): > 100 µM
2 | O=C(O)c1ccc(S(=O)(=O)c2ccc(C(=O)O)cc2)cc1 | > 100 µM | 29.9 µM |  |  | 
3 | Cc1cc(C(=O)CSc2nc(N)cc(=O)[nH]2)c(C)n1Cc1ccc2c(c1)OCO2 | > 100 µM | 16.1 µM |  |  | 
4 | O=C(CCCCC(=O)N/N=C/c1ccc(O)cc1O)N/N=C/c1ccc(O)cc1O | > 25 µM | 4.29 µM |  |  | 
5 | Cc1ccccc1COc1ccc(C(=O)[C@@H]2C(=O)C(=O)N(Cc3ccncc3)[C@H]2c2cccc(O)c2)cc1 | > 100 µM | 9.62 µM |  |  | 
6 | O=C(O)CCC(=O)N1NC(c2c(O)nc3ccc(Cl)cc3c2-c2ccccc2)=C[C@@H]1c1ccc(Br)cc1 |  |  | 4.42 µM | 44.5 µM | CC50 at 48 h [1]: > 100 µM; EC50 (dengue virus type 2): > 100 µM
7 | O=C(Cn1ccc(=O)[nH]c1=O)Nc1ccc(O)c([N+](=O)[O-])c1 | > 100 µM | 29 µM |  |  | 
8 | Cc1ccc(C23CC4CC(CC(C(=O)Nc5cccc(C(=O)O)c5)(C4)C2)C3)cc1 |  |  | 37.5 µM | > 100 µM | 
9 | O=C(O)c1cccc(NC(=O)c2ccc(CSc3ccc(Br)cc3)cc2)c1 |  |  | 7.99 µM | > 100 µM | 
10 | COc1ccc(/C=C2/CN(CCCC(=O)O)C(=O)C2=O)cc1 | 4.47 µM | 8.78 µM |  |  | CC50 at 48 h [1]: > 100 µM; EC50 (dengue virus type 2): > 100 µM; IC50 (Genome polyprotein [6]): 10.5 µM
11 | O=S(=O)(O)c1cccc(NNc2ccc(Nc3ccccc3)cc2)c1 |  |  | 7.56 µM | 7.14 µM | CC50 at 48 h [1]: > 100 µM; EC50 (dengue virus type 2): > 100 µM; IC50 (Genome polyprotein [7]): 10.2 µM; IC50 (Genome polyprotein [8]): 7.62 µM; IC50 (Genome polyprotein [6]): 10.7 µM
12 | COc1cc(/C=C2/NC(=O)N(Cc3ccc(Cl)cc3Cl)C2=O)ccc1O[C@H](C)C(=O)O |  |  | 11.3 µM | > 100 µM | 
13 | O=C1NC(=O)/C(=C\c2ccc(O)cc2)N1 | > 100 µM | 27.6 µM |  |  | 
14 | O=S(=O)(Nc1ccccc1)c1cc(S(=O)(=O)Nc2ccccc2)c2cc(O)ccc2c1 | > 100 µM | 21.1 µM |  |  | 
15 | CCOc1cc(/C=C2\C(=O)N(c3ccc4ccccc4c3)N=C2C)ccc1OCCC(=O)O |  |  | 7.11 µM | > 100 µM | 
16 | O=C(O)COc1ccc(Br)cc1/C=C1\CC/C(=C\c2cc(Br)ccc2OCC(=O)O)C1=O |  |  | 2.81 µM | 19.5 µM | CC50 at 48 h [1]: > 100 µM; EC50 (dengue virus type 2): > 100 µM
17 | O=C(O)c1ccccc1C(=O)Nc1nc(-c2ccc3ccccc3c2)cs1 |  |  | 14.5 µM | > 100 µM | 
18 | O=C(c1cccc([N+](=O)[O-])c1)c1no[n+]([O-])c1C(=O)c1cccc([N+](=O)[O-])c1 | > 100 µM | 31.4 µM |  |  | 
19 | COc1cc(NS(=O)(=O)c2ccc(NC(=O)/C=C/c3cccc4ccccc34)cc2)nc(OC)n1 |  |  | 6.83 µM | > 100 µM | 
20 | Cc1cc(O)c2c(c1)C(=O)c1cc(O)cc(O)c1C2=O [EMODIN] | 79.8 µM | 16.9 µM |  |  | CC50 at 48 h [1]: 30.7 µM; EC50 (dengue virus type 2): 10.9 µM

Second part, led by results:

Row | IC50 (Genome polyprotein [2]) | IC50 (Genome polyprotein [3]) | IC50 (Genome polyprotein [4]) | IC50 (Genome polyprotein [5]) | Compound | also measured
21 | > 100 µM | 25.3 µM |  |  | NC(=O)C1=CN(Cc2ccccc2)C=CC1 | 
22 |  |  | 12.4 µM | > 100 µM | O=C(O)COc1ccccc1/C=N\NC(=O)Cc1csc(Nc2cccc(C(F)(F)F)c2)n1 | 
23 |  |  | 20.3 µM | > 100 µM | Cc1cc(/C=N\NC(=O)Nc2ccccc2)c(C)n1-c1cc(C(=O)O)cc(C(=O)O)c1 | 
24 |  |  | 11.9 µM | > 100 µM | Cc1c(CC(=O)N[C@@H](Cc2c[nH]c3ccc(O)cc23)C(=O)O)c(=O)oc2cc3occ(C(C)(C)C)c3cc12 | 
25 |  |  | 4.8 µM | 4.91 µM | O=C(O)c1ccccc1/C=N/NC(=O)c1cc(-c2ccco2)nc2ccccc12 | CC50 at 48 h [1]: > 100 µM; EC50 (dengue virus type 2): > 100 µM; IC50 (Genome polyprotein [6]): 4.34 µM
26 |  |  | 13.5 µM | 87.1 µM | CCN(CC)c1ccc(/C=N\Nc2ccc(Cl)c(C(=O)O)c2)c(O)c1 | CC50 at 48 h [1]: 75.1 µM; EC50 (dengue virus type 2): 50 µM
27 |  |  | 8.81 µM | > 100 µM | O=C(N/N=C\c1ccccc1C(=O)O)c1ccc(COc2ccc3ccccc3c2)cc1 | 
28 | > 100 µM | 12.8 µM |  |  | O=C1C(=O)N(Cc2cccnc2)[C@H](c2cccc(Oc3ccccc3)c2)/C1=C(/O)c1ccco1 | 
29 |  |  | 9.28 µM | 64.2 µM | Cc1ccc(Cl)cc1NS(=O)(=O)c1ccc(NS(=O)(=O)c2ccc3ccccc3c2)cc1 | CC50 at 48 h [1]: 22.7 µM; EC50 (dengue virus type 2): 12 µM
30 |  |  | 17.6 µM | > 100 µM | N#Cc1c(NC(=O)c2cccc(S(=O)(=O)Nc3ccc(C(=O)O)cc3)c2)sc2c1CCCC2 | 
31 | > 25 µM | 2.91 µM |  |  | COc1ccc(CN(CC[C@@H](c2ccccc2)c2ccco2)C(=O)c2ccoc2)cc1 | 
32 | > 100 µM | 9.84 µM |  |  | Cc1ccc(C)c(C(=O)C2=C(O)C(=O)N(CCc3ccccc3)[C@@H]2c2ccc(O)cc2)c1 | 
33 |  |  | 13.2 µM | > 100 µM | COc1cc(CNc2ccc(C(=O)O)cc2)ccc1OCc1ccccc1Cl | 
34 | > 100 µM | 27.5 µM |  |  | COc1ccc2c(c1)C(CC(=O)O)CN2Cc1ccccc1 (stereo unspecified) | 
